This is an account of results in ChEMBL document CHEMBL3739303, “Targeting the Src Homology 2 (SH2) Domain of Signal Transducer and Activator of Transcription 6 (STAT6) with Cell-Permeable, Phosphatase-Stable Phosphopeptide Mimics Potently Inhibits Tyr641 Phosphorylation and Transcriptional Activity” (J Med Chem, 2015).

Structures are written as SMILES. Peptide text beside a SMILES is read from it.

The target in the experiment is T1, Signal transducer and activator of transcription 6 (Homo sapiens, UniProt P42226).
T1 sequence (P42226 whole entry): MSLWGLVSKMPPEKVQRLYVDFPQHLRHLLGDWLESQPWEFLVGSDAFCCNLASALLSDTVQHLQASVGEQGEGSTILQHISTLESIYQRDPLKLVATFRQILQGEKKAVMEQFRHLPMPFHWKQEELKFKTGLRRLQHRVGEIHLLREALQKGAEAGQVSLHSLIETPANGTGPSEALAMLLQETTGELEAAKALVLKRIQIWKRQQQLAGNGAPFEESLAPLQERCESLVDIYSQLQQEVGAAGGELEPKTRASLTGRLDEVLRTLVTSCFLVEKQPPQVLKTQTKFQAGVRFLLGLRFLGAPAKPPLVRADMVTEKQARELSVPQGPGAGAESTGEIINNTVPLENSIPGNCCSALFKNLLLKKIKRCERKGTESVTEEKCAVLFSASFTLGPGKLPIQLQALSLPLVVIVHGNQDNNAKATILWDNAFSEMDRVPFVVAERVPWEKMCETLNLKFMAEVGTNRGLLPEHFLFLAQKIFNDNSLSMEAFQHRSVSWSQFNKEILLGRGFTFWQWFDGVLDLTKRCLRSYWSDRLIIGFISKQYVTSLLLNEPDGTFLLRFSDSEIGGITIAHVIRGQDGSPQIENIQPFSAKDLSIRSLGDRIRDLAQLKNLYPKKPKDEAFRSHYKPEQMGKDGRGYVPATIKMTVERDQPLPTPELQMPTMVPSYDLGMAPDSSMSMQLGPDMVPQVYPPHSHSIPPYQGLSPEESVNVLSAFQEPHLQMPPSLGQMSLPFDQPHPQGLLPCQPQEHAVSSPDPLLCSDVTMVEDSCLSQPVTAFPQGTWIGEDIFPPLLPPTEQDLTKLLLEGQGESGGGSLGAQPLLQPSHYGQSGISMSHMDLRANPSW
In words: Inhibition of STAT6 (unknown origin) expressed in Escherichia coli using FAM-Ala-pTyr-Lys-ProPhe-Gln-Asp-Leu-Ile-NH2 as substrate by fluorescence polarization assay. The method, boiled down: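 His6-tagged STAT6 construct (coiled-coil, DNA-binding, linker and SH2 domains), purified by nickel IMAC; competitive FP binding. STAT6 at 480 nM mixed with 20 nM FAM-labelled phosphopeptide probe, then equal volume of serially diluted peptides (from 200 μM) added. Buffer: 50 mM NaCl, 10 mM Hepes, 1 mM Na4EDTA, 2 mM DTT, 1% NP-40. mP plotted against log concentration; IC50 by nonlinear regression; triplicate, three probe preparations; mean ± SD.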
On the technique in general: Polarisation of emitted light reports the rotation of a fluorescent probe.
For `C/C(=C\C(=O)N[C@H](C(=O)N(C)[C@@H](C)C(=O)N(C)c1ccccc1)C(C)(C)C)c1ccc(OP(=O)(O)O)cc1`, 480 nM corresponded to half-maximal inhibition (IC50).

Molecule `C/C(=C\C(=O)N[C@H](C(=O)N1CCC[C@H]1C(=O)N(c1ccccc1)c1ccc(I)cc1)C(C)(C)C)c1ccc(OP(=O)(O)O)cc1` gave a 50% inhibitory concentration (IC50) of 28 nM.

With `CN(C(=O)[C@@H]1CCCN1C(=O)[C@@H](NC(=O)/C=C/c1ccc(OP(=O)(O)O)cc1)C(C)(C)C)c1ccccc1`, half-maximal inhibition (IC50) required 870 nM.

`C/C(=C\C(=O)N[C@H](C(=O)N(C)CC(=O)N(C)c1ccccc1)C(C)(C)C)c1ccc(OP(=O)(O)O)cc1`: the IC50 turned out to be 270 nM.

In turn, `CC(=O)N[C@@H](Cc1ccc(OP(=O)(O)O)cc1)C(=O)N[C@@H](CCCCN)C(=O)N1CCC[C@H]1C(=O)N[C@@H](Cc1ccccc1)C(=O)N[C@@H](CCC(N)=O)C(=O)N[C@@H](CC(=O)O)C(=O)N[C@@H](CC(C)C)C(N)=O` (HELM PEPTIDE1{[ac].[O=C([C@H](Cc1ccc(OP(=O)(O)O)cc1)N[*:1])[*:2]].K.P.F.Q.D.L.[am]}$$$$V2.0) returned an IC50 of 2400 nM. Under `NCCCC[C@H](NC(=O)/C=C/c1ccc(OP(=O)(O)O)cc1)C(=O)N1CCC[C@H]1C(=O)N[C@@H](Cc1ccccc1)C(N)=O` stands 8600 nM. To `C/C(=C\C(=O)N[C@H](C(=O)N1CCC[C@H]1C(=O)N(C)C)C(C)(C)C)c1ccc(OP(=O)(O)O)cc1` belongs 740 nM; to `CC(C)(C)[C@H](NC(=O)c1cc2cc(OP(=O)(O)O)ccc2[nH]1)C(=O)N1CCC[C@H]1C(=O)N(c1ccccc1)c1ccc(I)cc1`, 140 nM; to `CC(=O)N[C@@H](Cc1ccc(OP(=O)(O)O)cc1)C(=O)N[C@@H](CCCCN)C(=O)N1CCC[C@H]1C(N)=O` (HELM PEPTIDE1{[ac].[O=C([C@H](Cc1ccc(OP(=O)(O)O)cc1)N[*:1])[*:2]].K.P.[am]}$$$$V2.0), 5200 nM.

In turn, `CC(C)(C)[C@H](NC(=O)/C=C/c1ccc(OP(=O)(O)O)cc1)C(=O)N1CCC[C@H]1C(=O)Nc1ccccc1` had a 50% inhibitory concentration (IC50) of 1250 nM. To `CC[C@H](C)[C@H](NC(=O)[C@H](CC(C)C)NC(=O)[C@H](CC(=O)O)NC(=O)[C@H](CCC(N)=O)NC(=O)[C@H](Cc1ccccc1)NC(=O)[C@@H]1CCCN1C(=O)[C@H](CCCCN)NC(=O)[C@H](Cc1ccc(OP(=O)(O)O)cc1)NC(C)=O)C(N)=O` (HELM PEPTIDE1{[ac].[O=C([C@H](Cc1ccc(OP(=O)(O)O)cc1)N[*:1])[*:2]].K.P.F.Q.D.L.I.[am]}$$$$V2.0) belongs 1800 nM.

Take `C/C(=C\C(=O)N[C@H](C(=O)N1CCC[C@H]1C(=O)NCc1ccccc1)C(C)(C)C)c1ccc(OP(=O)(O)O)cc1`: the 50% inhibitory concentration (IC50) is 340 nM.

Turning to `C/C(=C\C(=O)N[C@H](C(=O)N1CCCC1CN(C)c1ccccc1)C(C)(C)C)c1ccc(OP(=O)(O)O)cc1` (stereo partly drawn), the half-inhibitory concentration (IC50) worked out at 410 nM. `C/C(=C\C(=O)N[C@H](C(=O)N1CCCC1/C=C/c1ccccc1)C(C)(C)C)c1ccc(OP(=O)(O)O)cc1` (stereo partly drawn) displayed a concentration for half-maximal inhibition (IC50) of 3430 nM. Under `CC(=O)N[C@@H](Cc1ccc(OP(=O)(O)O)cc1)C(=O)N[C@@H](CCCCN)C(=O)N1CCC[C@H]1C(=O)N[C@@H](Cc1ccccc1)C(N)=O` (HELM PEPTIDE1{[ac].[O=C([C@H](Cc1ccc(OP(=O)(O)O)cc1)N[*:1])[*:2]].K.P.F.[am]}$$$$V2.0) stands 6100 nM; under `C/C(=C\C(=O)N[C@H](C(=O)N1CCC[C@H]1C(=O)N(C)c1ccccc1)C(C)(C)C)c1ccc(OP(=O)(O)O)cc1`, 120 nM; under `C/C(=C\C(=O)N[C@H](C(=O)N1CCCC1/C=C/CCc1ccccc1)C(C)(C)C)c1ccc(OP(=O)(O)O)cc1` (stereo partly drawn), 540 nM. To `CC(=O)N[C@@H](Cc1ccc(OP(=O)(O)O)cc1)C(=O)N[C@@H](CCCCN)C(=O)N1CCC[C@H]1C(=O)N[C@@H](Cc1ccccc1)C(=O)N[C@@H](CCC(N)=O)C(N)=O` (HELM PEPTIDE1{[ac].[O=C([C@H](Cc1ccc(OP(=O)(O)O)cc1)N[*:1])[*:2]].K.P.F.Q.[am]}$$$$V2.0) belongs 4200 nM; to `NCCCC[C@H](NC(=O)[C@H](Cc1ccc(OP(=O)(O)O)cc1)NC(=O)/C=C/c1ccccc1)C(=O)N1CCC[C@H]1C(=O)N[C@@H](Cc1ccccc1)C(N)=O` (HELM PEPTIDE1{[O=C(/C=C/c1ccccc1)[*:2]].[O=C([C@H](Cc1ccc(OP(=O)(O)O)cc1)N[*:1])[*:2]].K.P.F.[am]}$$$$V2.0), 6600 nM. To `CC(C)(C)[C@H](NC(=O)/C=C/c1ccc(OP(=O)(O)O)cc1)C(=O)N1CCC[C@H]1C(=O)N(c1ccccc1)c1ccc(I)cc1` belongs 44 nM. The molecule `CC(=O)N[C@@H](Cc1ccc(OP(=O)(O)O)cc1)C(=O)N[C@@H](CCCCN)C(=O)N1CCC[C@H]1C(=O)N[C@@H](Cc1ccccc1)C(=O)N[C@@H](CCC(N)=O)C(=O)N[C@@H](CC(=O)O)C(N)=O` (HELM PEPTIDE1{[ac].[O=C([C@H](Cc1ccc(OP(=O)(O)O)cc1)N[*:1])[*:2]].K.P.F.Q.D.[am]}$$$$V2.0) registered a concentration for half-maximal inhibition (IC50) of 4500 nM. To `C/C(=C\C(=O)N[C@H](C(=O)N1CCCC1CCCCc1ccccc1)C(C)(C)C)c1ccc(OP(=O)(O)O)cc1` (stereo partly drawn) belongs 1070 nM. Under `C/C(=C\C(=O)N[C@H](C(=O)N1CCC[C@H]1C(=O)NCCc1ccccc1)C(C)(C)C)c1ccc(OP(=O)(O)O)cc1` stands 250 nM.

A word on the IC50: it is the concentration needed to halve the response being measured. High values mean weaker potency, low ones greater potency.
